Columns and labels:
Format in all cases: cell-based
[1] = molecular target: T1, RNA polymerase II (Mus musculus) (UniProt P08775+Q8CFI7+P97760+A0A3Q4L2S8+Q80UW8+P61219+P62488+Q923G2+P60898+O08740+Q63871+P62876); test: Inhibition of RNA polymerase II in mouse B16-F1 migrating cells assessed as fold change in Mad2l2-RNA stability at 0.1 mM measured by ChIP-seq analysis relative to control cells
[2] = molecular target: T1, RNA polymerase II (Mus musculus); test: Inhibition of RNA polymerase II in mouse B16-F1 migrating cells assessed as fold change in Mex3c-RNA stability at 0.1 mM measured by ChIP-seq analysis relative to control cells
[3] = molecular target: T1, RNA polymerase II (Mus musculus); test: Inhibition of RNA polymerase II in mouse B16-F1 migrating cells assessed as fold change in Samd14-RNA stability at 0.1 mM measured by […] analysis relative to control cells
[4] = molecular target: T1, RNA polymerase II (Mus musculus); test: Inhibition of RNA polymerase II in mouse B16-F1 migrating cells assessed as fold change in Psip1-RNA stability at 0.1 mM measured by […] analysis relative to control cells
[5] = molecular target: T1, RNA polymerase II (Mus musculus); test: Inhibition of RNA polymerase II in mouse B16-F1 migrating cells assessed as fold change in Dock10-RNA stability at 0.1 mM measured by ChIP-seq analysis relative to control cells
[6] = molecular target: T1, RNA polymerase II (Mus musculus); test: Inhibition of RNA polymerase II in mouse B16-F1 migrating cells assessed as fold change in Abi1-RNA stability at 0.1 mM measured by […] analysis relative to control cells
[7] = molecular target: T1, RNA polymerase II (Mus musculus); test: Inhibition of RNA polymerase II in mouse B16-F1 migrating cells assessed as fold change in Nae1-RNA stability at 0.1 mM measured by ChIP-seq analysis relative to control cells
[8] = molecular target: T1, RNA polymerase II (Mus musculus); test: Inhibition of RNA polymerase II in mouse B16-F1 migrating cells assessed as fold change in Fxr1-RNA stability at 0.1 mM measured by ChIP-seq analysis relative to control cells
[9] = molecular target: T1, RNA polymerase II (Mus musculus); test: Inhibition of RNA polymerase II in mouse B16-F1 migrating cells assessed as fold change in Gulp1-RNA stability at 0.1 mM measured by ChIP-seq analysis relative to control cells
[10] = molecular target: T1, RNA polymerase II (Mus musculus); test: Inhibition of RNA polymerase II in mouse B16-F1 migrating cells assessed as fold change in Fkbp8-RNA stability at 0.1 mM measured by ChIP-seq analysis relative to control cells
[11] = molecular target: T1, RNA polymerase II (Mus musculus); test: Inhibition of RNA polymerase II in mouse B16-F1 migrating cells assessed as fold change in Shprh-RNA stability at 0.1 mM measured by […] analysis relative to control cells
[12] = molecular target: T1, RNA polymerase II (Mus musculus); test: Inhibition of RNA polymerase II in mouse B16-F1 migrating cells assessed as fold change in Rps8-RNA stability at 0.1 mM measured by […] analysis relative to control cells
[13] = molecular target: T1, RNA polymerase II (Mus musculus); test: Inhibition of RNA polymerase II in mouse B16-F1 migrating cells assessed as fold change in Crbn-RNA stability at 0.1 mM measured by ChIP-seq analysis relative to control cells
[14] = molecular target: Histone-lysine N-methyltransferase EZH2 (Mus musculus) (UniProt Q61188); test: Inhibition of EZH2 in mouse B16-F1 migrating cells assessed as fold change in H3K27me3-independent regulated Klf15-mRNA expression at 3 uM measured by […] analysis relative to control cells
How it was run: (§1)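 Confluent B16-F1 cells on fibronectin-coated plates were scratched at multiple sites, washed once with DMEM and left to migrate 3 h in growth medium (37 °C, 7% CO2); unscratched cells served as control. GSK343 (3 µM) was added 3 h before lysis. Poly A mRNA was sequenced (RNA-seq), with 5 replicates for untreated and 3 for treated cells. Differential expression was called by linear model with batch correction, at FDR <0.05 and fold change ≥1.3.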

[15] = molecular target: Histone-lysine N-methyltransferase EZH2 (Mus musculus) (UniProt Q61188); test: Inhibition of EZH2 in mouse B16-F1 migrating cells assessed as fold change in H3K27me3-buffered regulated Lrp4-mRNA expression at 3 uM measured by […] analysis relative to control cells
How it was run: (§2)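 Confluent B16-F1 cells on fibronectin-coated plates, cultured at 37 °C and 7% CO2, were scratched at multiple sites to induce migration. They were then held 3 h in growth medium containing 3 µM GSK343, with the inhibitor added 3 h before lysis. Unscratched cells served as controls. Poly A mRNA was analysed by RNA-seq (n=3 GSK343, n=5 controls). Linear models removed batch effects, and buffered genes were those altered only under GSK343 (FDR <0.05, fold change >1.3).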

[16] = molecular target: Histone-lysine N-methyltransferase EZH2 (Mus musculus) (UniProt Q61188); test: Inhibition of EZH2 in mouse B16-F1 migrating cells assessed as fold change in H3K27me3-buffered regulated Rnf145-mRNA expression at 3 uM measured by […] analysis relative to control cells; how it was run: as §1
[17] = molecular target: Histone-lysine N-methyltransferase EZH2 (Mus musculus) (UniProt Q61188); test: Inhibition of EZH2 in mouse B16-F1 migrating cells assessed as fold change in H3K27me3-buffered regulated Gatd1-mRNA expression at 3 uM measured by ChIP-seq analysis relative to control cells; how it was run: as §2
[18] = molecular target: Histone-lysine N-methyltransferase EZH2 (Mus musculus) (UniProt Q61188); test: Inhibition of EZH2 in mouse B16-F1 migrating cells assessed as fold change in H3K27me3-independent regulated Bnip3-mRNA expression at 3 uM measured by […] analysis relative to control cells; how it was run: as §1
[19] = molecular target: Histone-lysine N-methyltransferase EZH2 (Mus musculus) (UniProt Q61188); test: Inhibition of EZH2 in mouse B16-F1 migrating cells assessed as fold change in H3K27me3-buffered regulated Rev3l-mRNA expression at 3 uM measured by ChIP-seq analysis relative to control cells; how it was run: as §2
[20] = molecular target: Histone-lysine N-methyltransferase EZH2 (Mus musculus) (UniProt Q61188); test: Inhibition of EZH2 in mouse B16-F1 migrating cells assessed as fold change in H3K27me3-buffered regulated Ndufv3-mRNA expression at 3 uM measured by […] analysis relative to control cells; how it was run: as §2
[21] = molecular target: Histone-lysine N-methyltransferase EZH2 (Mus musculus) (UniProt Q61188); test: Inhibition of EZH2 in mouse B16-F1 migrating cells assessed as fold change in H3K27me3-buffered regulated Snhg5-mRNA expression at 3 uM measured by […] analysis relative to control cells; how it was run: as §1
[22] = molecular target: Histone-lysine N-methyltransferase EZH2 (Mus musculus) (UniProt Q61188); test: Inhibition of EZH2 in mouse B16-F1 migrating cells assessed as fold change in H3K27me3-dependent regulated Cxxc5-mRNA expression at 3 uM measured by […] analysis relative to control cells; how it was run: as §1
[23] = molecular target: Histone-lysine N-methyltransferase EZH2 (Mus musculus) (UniProt Q61188); test: Inhibition of EZH2 in mouse B16-F1 migrating cells assessed as fold change in H3K27me3-buffered regulated Rhbdf2-mRNA expression at 3 uM measured by […] analysis relative to control cells; how it was run: as §2
[24] = molecular target: Histone-lysine N-methyltransferase EZH2 (Mus musculus) (UniProt Q61188); test: Inhibition of EZH2 in mouse B16-F1 migrating cells assessed as fold change in H3K27me3-buffered regulated Gabre-mRNA expression at 3 uM measured by ChIP-seq analysis relative to control cells; how it was run: as §2
[25] = molecular target: Histone-lysine N-methyltransferase EZH2 (Mus musculus) (UniProt Q61188); test: Inhibition of EZH2 in mouse B16-F1 migrating cells assessed as fold change in H3K27me3-buffered regulated Spag1-mRNA expression at 3 uM measured by […] analysis relative to control cells; how it was run: as §1

Chain of Histone-lysine N-methyltransferase EZH2 (Mus musculus) (Q61188 whole entry): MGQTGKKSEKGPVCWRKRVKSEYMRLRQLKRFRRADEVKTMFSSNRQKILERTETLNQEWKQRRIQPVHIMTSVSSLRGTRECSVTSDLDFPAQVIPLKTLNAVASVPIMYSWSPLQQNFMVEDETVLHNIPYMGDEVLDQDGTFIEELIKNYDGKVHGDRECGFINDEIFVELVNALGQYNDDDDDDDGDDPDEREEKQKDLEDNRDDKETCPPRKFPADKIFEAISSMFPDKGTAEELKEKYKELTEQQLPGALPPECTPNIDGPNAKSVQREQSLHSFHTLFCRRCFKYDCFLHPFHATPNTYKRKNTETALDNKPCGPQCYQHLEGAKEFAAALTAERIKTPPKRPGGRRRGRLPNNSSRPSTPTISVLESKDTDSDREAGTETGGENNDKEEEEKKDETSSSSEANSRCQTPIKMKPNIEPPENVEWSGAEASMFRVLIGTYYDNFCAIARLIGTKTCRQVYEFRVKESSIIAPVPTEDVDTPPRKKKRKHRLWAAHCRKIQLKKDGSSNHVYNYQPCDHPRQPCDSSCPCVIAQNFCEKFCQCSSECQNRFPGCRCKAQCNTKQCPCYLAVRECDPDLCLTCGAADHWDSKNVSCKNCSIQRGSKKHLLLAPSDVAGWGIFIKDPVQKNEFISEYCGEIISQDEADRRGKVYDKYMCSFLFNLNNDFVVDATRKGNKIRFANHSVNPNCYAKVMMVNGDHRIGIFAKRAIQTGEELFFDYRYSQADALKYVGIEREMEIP

Structure (SMILES): OC[C@H]1O[C@@H](n2cnc3cc(Cl)c(Cl)cc32)[C@H](O)[C@@H]1O
- log2FC [1]: 0.43
- log2FC [2]: -0.71
- log2FC [3]: 0.46
- log2FC [4]: -0.83
- log2FC [5]: -0.68
- log2FC [6]: -0.62
- log2FC [7]: -0.43
- log2FC [8]: -0.67
- log2FC [9]: -0.97
- log2FC [10]: 0.41
- log2FC [11]: -0.62
- log2FC [12]: 0.41
- log2FC [13]: -0.45

Structure (SMILES): CCCc1cc(C)[nH]c(=O)c1CNC(=O)c1cc(-c2ccnc(N3CCN(C)CC3)c2)cc2c1cnn2C(C)C
- log2FC [14]: -0.5
- log2FC [15]: -0.39
- log2FC [16]: -0.49
- log2FC [17]: -0.43
- log2FC [18]: 0.68
- log2FC [19]: -0.47
- log2FC [20]: 0.38
- log2FC [21]: -0.89
- log2FC [22]: 0.23
- log2FC [23]: -0.57
- log2FC [24]: -0.84
- log2FC [25]: -0.78

Reference: ChEMBL document CHEMBL5674883, “The Heterochromatin Landscape in Migrating Cells and the Importance of H3K27me3 for Associated Transcriptome Alterations” (Cells, 2018)
